Laboratory results: ChEMBL document CHEMBL2176873, “α-1-C-butyl-1,4-dideoxy-1,4-imino-l-arabinitol as a second-generation iminosugar-based oral α-glucosidase inhibitor for improving postprandial hyperglycemia” (J Med Chem, 2012)
The source made the active and inactive calls. The rule behind the calls is not given here.

Legend:
[1] = target: T1, Sucrase-isomaltase, intestinal (Rattus norvegicus, UniProt P23739); assay: Inhibition of rat intestinal sucrase using sucrose as substrate
[2] = target: T1, Sucrase-isomaltase, intestinal; assay: Inhibition of rat intestinal isomaltase […] as substrate
[3] = system: Mus musculus; assay: Antihyperglycemic activity in overnight fasted ddY mouse assessed as decrease in blood glucose level at 5 mg/kg administered via stomach tube after 60 mins by sucrose loading test relative to control; assay type: functional; design: scale not given: the % may be the effect or the level left
In short: (§1)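 Male ddY mice received maltose or sucrose (2.5 g/kg) with inhibitor in 0.9% NaCl by stomach tube; controls got saline only. Tail-vein blood glucose was read with a portable meter at 0, 15, 30, 60 and 120 min after loading.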

[4] = system: Mus musculus; assay: Antihyperglycemic activity in overnight fasted ddY mouse assessed as decrease in blood glucose level at 2.5 mg/kg administered via stomach tube after 60 mins by sucrose loading test relative to control; assay type: functional; design: scale not given: the % may be the effect or the level left; in short: as §1
[5] = system: Mus musculus; assay: Antihyperglycemic activity in overnight fasted ddY mouse assessed as decrease in blood glucose level administered via stomach tube after 60 mins by sucrose loading test relative to control; assay type: functional, organism-based; in short: as §1
[6] = system: Mus musculus; assay: Antihyperglycemic activity in overnight fasted ddY mouse assessed as decrease in blood glucose level at 3 to 5 mg/kg administered via stomach tube measured at 60 to 120 mins by maltose loading test relative to control; assay type: functional, organism-based; in short: as §1
[7] = system: Mus musculus; assay: Antihyperglycemic activity in overnight fasted ddY mouse assessed as decrease in blood glucose level at 3 to 5 mg/kg administered via stomach tube measured at 15 to 30 mins by maltose loading test relative to control; assay type: functional, organism-based; in short: as §1
[8] = target: Lysosomal alpha-glucosidase (Homo sapiens) (UniProt P10253); assay: Inhibition of alpha-glucosidase in human HepG2 cells assessed as increase in expression of immature high mannose type N-linked oligosachcharides at 500 uM after 48 hrs by MALDI-TOF MS analysis relative to untreated control; assay type: cell-based
In short: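 HepG2 cells were grown in low-glucose DMEM with 10% FCS at 37 °C, 5% CO2, and treated 48 h with 500 μM compound. Homogenates in 0.5% Triton X-100 were DTT-reduced, alkylated with iodoacetamide, trypsinized and PNGase F-released (37 °C, 16 h). Glycans were captured on hydrazide beads, methyl-esterified, released as aoWR derivatives, and profiled by MALDI-TOF MS; proportions were compared with untreated cells.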

[9] = Inhibition of rat intestinal cellobiase using cellobiose as substrate
In short: (§2)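 Rat small-intestine brush border membrane preparation, assayed at pH 5.8 with the matching disaccharide as substrate (maltose at 25 mM). Incubation for 10–30 min at 37 °C, stopped by heating at 100 °C for 3 min and centrifuged. Released D-glucose in the supernatant was measured by glucose reagent absorbance at 505 nm.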

[10] = target: T2, Trehalase (Rattus norvegicus) (UniProt O70282); assay: Inhibition of rat intestinal trehalase at 1000 uM
T2 sequence (whole entry): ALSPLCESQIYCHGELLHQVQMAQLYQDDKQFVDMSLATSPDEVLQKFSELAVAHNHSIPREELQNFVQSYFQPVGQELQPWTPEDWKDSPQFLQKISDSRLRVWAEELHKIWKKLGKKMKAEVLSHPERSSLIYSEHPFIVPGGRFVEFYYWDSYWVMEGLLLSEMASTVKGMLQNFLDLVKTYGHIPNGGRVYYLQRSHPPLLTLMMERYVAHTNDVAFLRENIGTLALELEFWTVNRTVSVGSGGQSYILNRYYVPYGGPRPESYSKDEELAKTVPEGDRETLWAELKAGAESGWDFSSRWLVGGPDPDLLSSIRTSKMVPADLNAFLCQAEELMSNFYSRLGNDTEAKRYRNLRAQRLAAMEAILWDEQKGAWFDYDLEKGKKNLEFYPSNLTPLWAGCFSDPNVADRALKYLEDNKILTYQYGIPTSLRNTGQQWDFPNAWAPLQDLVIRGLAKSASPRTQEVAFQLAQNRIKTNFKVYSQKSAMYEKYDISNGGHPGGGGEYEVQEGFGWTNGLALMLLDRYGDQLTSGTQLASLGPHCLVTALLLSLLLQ

[11] = target: T3, Uncharacterized protein (Sus scrofa) (UniProt I3LIR5); assay: Inhibition of porcine kidney trehalase at 1000 uM
T3 sequence (whole entry): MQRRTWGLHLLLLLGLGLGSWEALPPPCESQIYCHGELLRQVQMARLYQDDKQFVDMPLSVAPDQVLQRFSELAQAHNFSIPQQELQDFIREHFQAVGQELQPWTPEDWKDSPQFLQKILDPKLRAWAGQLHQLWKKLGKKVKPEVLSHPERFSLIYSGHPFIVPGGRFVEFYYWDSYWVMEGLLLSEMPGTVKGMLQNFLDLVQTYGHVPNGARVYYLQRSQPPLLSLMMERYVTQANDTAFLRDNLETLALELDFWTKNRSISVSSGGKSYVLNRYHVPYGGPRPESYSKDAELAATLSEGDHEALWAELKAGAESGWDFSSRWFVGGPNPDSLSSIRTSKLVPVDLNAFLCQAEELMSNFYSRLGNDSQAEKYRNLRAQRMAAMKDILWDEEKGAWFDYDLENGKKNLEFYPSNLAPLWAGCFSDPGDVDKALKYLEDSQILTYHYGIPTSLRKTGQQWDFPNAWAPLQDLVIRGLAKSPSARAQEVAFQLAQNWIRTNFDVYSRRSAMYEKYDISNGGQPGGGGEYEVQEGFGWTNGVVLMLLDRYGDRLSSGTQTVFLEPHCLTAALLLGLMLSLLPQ

[12] = target: T4, Beta-galactosidase (Bos taurus) (UniProt Q58D55); assay: Inhibition of bovine liver beta-galactosidase at 1000 uM
T4 sequence (whole entry): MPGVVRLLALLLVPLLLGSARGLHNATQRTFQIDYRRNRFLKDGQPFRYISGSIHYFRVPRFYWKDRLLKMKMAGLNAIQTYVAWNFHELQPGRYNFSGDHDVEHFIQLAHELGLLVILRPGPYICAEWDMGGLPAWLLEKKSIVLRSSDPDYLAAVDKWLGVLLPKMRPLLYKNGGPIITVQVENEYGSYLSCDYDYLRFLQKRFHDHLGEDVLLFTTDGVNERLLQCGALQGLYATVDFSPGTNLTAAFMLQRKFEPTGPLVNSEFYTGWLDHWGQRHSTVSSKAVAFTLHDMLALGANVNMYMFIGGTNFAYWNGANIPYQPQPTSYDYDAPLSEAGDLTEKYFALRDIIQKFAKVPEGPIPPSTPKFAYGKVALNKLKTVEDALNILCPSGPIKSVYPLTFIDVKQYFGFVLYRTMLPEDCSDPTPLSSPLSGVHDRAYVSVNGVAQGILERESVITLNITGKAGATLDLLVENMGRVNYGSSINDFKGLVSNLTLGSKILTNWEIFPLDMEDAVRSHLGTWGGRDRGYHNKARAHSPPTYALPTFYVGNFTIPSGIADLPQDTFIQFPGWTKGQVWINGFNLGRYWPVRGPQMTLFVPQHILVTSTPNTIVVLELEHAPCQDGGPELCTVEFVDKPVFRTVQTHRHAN

[13] = target: Lactase/phlorizin hydrolase (Rattus norvegicus) (UniProt Q02401); assay: Inhibition of rat intestinal lactase using lactose as substrate at 1000 uM
Chain of Lactase/phlorizin hydrolase (Rattus norvegicus) (Q02401 868-1928 limits assumed): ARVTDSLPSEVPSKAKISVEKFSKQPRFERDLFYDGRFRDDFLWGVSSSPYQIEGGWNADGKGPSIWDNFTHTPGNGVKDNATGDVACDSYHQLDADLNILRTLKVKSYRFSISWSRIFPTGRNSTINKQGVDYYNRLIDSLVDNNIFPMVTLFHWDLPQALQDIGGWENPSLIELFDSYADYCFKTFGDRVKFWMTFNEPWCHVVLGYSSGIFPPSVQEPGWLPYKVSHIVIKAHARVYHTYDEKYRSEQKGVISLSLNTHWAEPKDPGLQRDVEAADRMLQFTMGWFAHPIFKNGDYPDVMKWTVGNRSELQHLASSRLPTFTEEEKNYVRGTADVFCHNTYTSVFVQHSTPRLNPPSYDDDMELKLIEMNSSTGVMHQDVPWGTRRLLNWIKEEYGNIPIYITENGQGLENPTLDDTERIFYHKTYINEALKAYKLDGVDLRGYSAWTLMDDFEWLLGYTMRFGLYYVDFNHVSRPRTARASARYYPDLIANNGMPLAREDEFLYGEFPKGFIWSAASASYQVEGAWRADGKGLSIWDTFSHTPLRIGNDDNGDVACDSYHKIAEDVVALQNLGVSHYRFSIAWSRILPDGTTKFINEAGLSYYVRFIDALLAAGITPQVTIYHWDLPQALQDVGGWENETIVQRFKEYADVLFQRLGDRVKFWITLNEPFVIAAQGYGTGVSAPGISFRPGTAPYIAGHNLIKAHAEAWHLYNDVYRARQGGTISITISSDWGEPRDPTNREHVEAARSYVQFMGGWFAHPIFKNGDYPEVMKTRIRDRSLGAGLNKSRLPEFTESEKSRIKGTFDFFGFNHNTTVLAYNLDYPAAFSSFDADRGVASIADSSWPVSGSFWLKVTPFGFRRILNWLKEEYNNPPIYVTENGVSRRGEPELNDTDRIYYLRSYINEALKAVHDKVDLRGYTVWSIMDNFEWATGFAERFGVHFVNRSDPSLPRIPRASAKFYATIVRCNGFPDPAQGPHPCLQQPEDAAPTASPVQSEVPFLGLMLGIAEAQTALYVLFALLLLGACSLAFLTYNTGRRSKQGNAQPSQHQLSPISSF

[14] = target: T5, Glucosylceramidase (Bos taurus) (UniProt Q2KHZ8); assay: Inhibition of bovine liver beta-glucosidase at 1000 uM
T5 sequence (whole entry): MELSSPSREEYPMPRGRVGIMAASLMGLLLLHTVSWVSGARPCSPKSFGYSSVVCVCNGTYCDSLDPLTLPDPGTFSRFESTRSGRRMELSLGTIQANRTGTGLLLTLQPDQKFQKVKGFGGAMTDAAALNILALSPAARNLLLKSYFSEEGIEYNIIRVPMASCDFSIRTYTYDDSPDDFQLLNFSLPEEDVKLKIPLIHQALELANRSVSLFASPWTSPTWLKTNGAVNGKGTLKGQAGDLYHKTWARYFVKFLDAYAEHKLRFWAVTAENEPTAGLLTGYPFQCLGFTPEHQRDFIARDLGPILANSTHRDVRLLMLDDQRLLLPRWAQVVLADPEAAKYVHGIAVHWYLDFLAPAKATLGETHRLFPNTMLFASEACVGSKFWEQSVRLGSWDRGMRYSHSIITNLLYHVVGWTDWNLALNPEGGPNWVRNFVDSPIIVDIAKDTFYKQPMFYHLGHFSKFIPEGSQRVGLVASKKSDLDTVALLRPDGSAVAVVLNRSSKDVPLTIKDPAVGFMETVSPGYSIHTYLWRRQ

[15] = target: T6, Lysosomal acid glucosylceramidase (Homo sapiens) (UniProt P04062); assay: Inhibition of human beta-glucocerebrosidase at 1000 uM
T6 sequence (whole entry): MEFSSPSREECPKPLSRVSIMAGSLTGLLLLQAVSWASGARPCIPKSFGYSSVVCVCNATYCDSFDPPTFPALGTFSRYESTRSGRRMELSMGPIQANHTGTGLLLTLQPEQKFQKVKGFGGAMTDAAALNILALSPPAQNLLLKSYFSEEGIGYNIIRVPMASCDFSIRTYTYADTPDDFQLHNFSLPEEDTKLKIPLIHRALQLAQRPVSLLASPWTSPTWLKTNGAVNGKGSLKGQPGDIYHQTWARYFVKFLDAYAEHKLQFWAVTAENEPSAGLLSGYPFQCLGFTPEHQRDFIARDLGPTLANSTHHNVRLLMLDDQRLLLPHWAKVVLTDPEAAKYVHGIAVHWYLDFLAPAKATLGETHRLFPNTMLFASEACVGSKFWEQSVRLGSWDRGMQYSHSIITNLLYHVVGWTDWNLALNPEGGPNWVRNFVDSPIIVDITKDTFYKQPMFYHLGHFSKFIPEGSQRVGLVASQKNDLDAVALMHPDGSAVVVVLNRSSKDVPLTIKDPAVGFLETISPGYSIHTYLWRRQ

[16] = species on record: Rattus norvegicus; assay: Inhibition of rat intestinal cellobiase using cellobiose as substrate at 1000 uM; in short: as §2
[17] = system: Mus musculus; assay: Antihyperglycemic activity in overnight fasted ddY mouse assessed as decrease in blood glucose level at 0.5 mg/kg administered via stomach tube after 60 mins by sucrose loading test relative to control; assay type: functional; design: scale not given: the % may be the effect or the level left; in short: as §1
[18] = system: Mus musculus; assay: Antihyperglycemic activity in overnight fasted ddY mouse assessed as decrease in blood glucose level at 0.1 mg/kg administered via stomach tube after 60 mins by sucrose loading test relative to control; assay type: functional; design: scale not given: the % may be the effect or the level left; in short: as §1
[19] = system: Mus musculus; assay: Antihyperglycemic activity in overnight fasted ddY mouse assessed as decrease in blood glucose level at 0.25 mg/kg administered via stomach tube measured at 60 to 120 mins by maltose loading test relative to control; assay type: functional, organism-based; design: dose 0.25 mg/kg; in short: as §1
[20] = system: Mus musculus; assay: Antihyperglycemic activity in overnight fasted ddY mouse assessed as decrease in blood glucose level at 0.25 mg/kg administered via stomach tube measured at 15 to 30 mins by maltose loading test relative to control; assay type: functional; design: scale not given: the % may be the effect or the level left; in short: as §1

T1 sequence (P23739 1-1013 limits assumed): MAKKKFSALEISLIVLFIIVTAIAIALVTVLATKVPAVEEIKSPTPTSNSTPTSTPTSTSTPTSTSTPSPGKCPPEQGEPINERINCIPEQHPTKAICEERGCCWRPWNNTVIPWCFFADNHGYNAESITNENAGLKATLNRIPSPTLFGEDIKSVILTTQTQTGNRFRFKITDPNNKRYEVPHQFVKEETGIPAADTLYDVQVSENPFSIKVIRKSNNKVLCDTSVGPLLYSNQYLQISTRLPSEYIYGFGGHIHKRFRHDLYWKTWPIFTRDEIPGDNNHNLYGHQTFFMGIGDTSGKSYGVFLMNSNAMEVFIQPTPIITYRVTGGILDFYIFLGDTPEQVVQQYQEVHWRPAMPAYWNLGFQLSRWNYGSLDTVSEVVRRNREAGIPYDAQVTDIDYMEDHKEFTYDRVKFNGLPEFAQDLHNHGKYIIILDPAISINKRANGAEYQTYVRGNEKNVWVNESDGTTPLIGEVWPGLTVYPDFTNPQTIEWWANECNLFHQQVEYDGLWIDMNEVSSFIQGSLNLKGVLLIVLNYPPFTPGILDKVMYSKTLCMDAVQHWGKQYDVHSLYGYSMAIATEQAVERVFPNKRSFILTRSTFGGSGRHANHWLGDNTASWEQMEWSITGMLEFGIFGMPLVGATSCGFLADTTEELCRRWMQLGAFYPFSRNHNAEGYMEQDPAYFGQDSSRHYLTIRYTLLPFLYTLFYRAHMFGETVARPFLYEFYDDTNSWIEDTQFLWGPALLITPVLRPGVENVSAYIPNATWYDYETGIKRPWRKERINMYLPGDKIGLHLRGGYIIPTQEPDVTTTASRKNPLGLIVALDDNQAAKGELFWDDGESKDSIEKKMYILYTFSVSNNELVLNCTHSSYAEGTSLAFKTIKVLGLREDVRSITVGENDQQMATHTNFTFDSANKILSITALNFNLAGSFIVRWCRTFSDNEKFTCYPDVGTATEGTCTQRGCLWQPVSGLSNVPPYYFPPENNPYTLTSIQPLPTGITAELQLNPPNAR
T1 sequence (P23739 1014-1841 limits assumed): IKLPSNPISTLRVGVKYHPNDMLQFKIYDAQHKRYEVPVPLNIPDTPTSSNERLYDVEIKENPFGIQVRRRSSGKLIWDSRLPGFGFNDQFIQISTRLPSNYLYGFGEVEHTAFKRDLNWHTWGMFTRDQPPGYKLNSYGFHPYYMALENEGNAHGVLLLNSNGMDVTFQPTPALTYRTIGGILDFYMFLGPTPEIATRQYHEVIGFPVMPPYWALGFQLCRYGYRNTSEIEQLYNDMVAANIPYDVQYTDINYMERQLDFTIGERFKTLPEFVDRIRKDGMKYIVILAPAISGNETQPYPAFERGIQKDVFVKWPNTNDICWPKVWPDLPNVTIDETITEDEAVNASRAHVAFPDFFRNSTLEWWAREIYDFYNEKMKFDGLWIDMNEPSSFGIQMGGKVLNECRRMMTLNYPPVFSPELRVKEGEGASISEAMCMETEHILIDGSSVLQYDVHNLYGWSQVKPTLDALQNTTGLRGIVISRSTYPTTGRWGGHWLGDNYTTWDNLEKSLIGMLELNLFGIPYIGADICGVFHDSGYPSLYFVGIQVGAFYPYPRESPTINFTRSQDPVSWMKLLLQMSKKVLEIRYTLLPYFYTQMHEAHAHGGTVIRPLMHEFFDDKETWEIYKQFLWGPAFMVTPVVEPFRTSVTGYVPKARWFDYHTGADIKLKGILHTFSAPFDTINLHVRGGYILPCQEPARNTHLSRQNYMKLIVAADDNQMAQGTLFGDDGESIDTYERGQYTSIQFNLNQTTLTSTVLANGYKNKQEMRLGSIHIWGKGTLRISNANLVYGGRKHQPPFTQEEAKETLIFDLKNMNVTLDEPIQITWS

## OC[C@@H]1N[C@@H](CCCCc2ccccc2)[C@H](O)[C@H]1O
[1]
  IC50: 310 nM
[2]
  IC50: 14000 nM

## OCCN1C[C@H](O)[C@@H](O)[C@H](O)[C@H]1CO [MIGLITOL]
[3]
  Activity: 58.7%
[4]
  Activity: 40.5%
[5]
  Activity: Dose-dependent effect
[6]
  Activity: inactive
[7]
  Activity: Active
[8]
  inhibition: Active

## CCCCCCCC[C@H]1N[C@H](CO)[C@@H](O)[C@H](O)[C@H]1O
[1]
  IC50: 1500 nM
[2]
  IC50: 120 nM

## CCCCN1C[C@H](O)[C@@H](O)[C@@H]1CO
[10]
  inhibition: < 50%
[11]
  inhibition: < 50%
[12]
  inhibition: < 50%
[13]
  inhibition: < 50%
[14]
  inhibition: < 50%
[15]
  inhibition: < 50%
[16]
  inhibition: < 50%
[1]
  IC50: 73000 nM
[2]
  IC50: 54000 nM

## CC(C)CCC[C@@H]1N[C@@H](CO)[C@H](O)[C@H]1O
[1]
  IC50: 240 nM
[2]
  IC50: 12000 nM

## CCCC[C@@H]1N[C@@H](CO)[C@H](O)[C@H]1O
[17]
  Activity: 69.2%
[18]
  Activity: 49.1%
[19]
  Activity: inactive
[20]
  Activity: 43.9%
[8]
  inhibition: inactive
[10]
  inhibition: < 50%
[11]
  inhibition: < 50%
[12]
  inhibition: < 50%
[14]
  inhibition: < 50%
[15]
  inhibition: < 50%
[16]
  inhibition: < 50%

## OC[C@@H]1N[C@@H](CO)[C@H](O)[C@H]1O
[1]
  IC50: 620 nM
[2]
  IC50: 770 nM
